Experimental data from PMC3968794 (Bioorganic & medicinal chemistry, 2013).
Where two headings read alike, the source gives them in different places.

Experiments:
tubulin [1] = experiment: Inhibition of tubulin assembly; format: biochemical; details: read-out: Inhibition of tubulin polymerization IC50; cell-free assay, tubulin purified from calf brain
In short: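 Calf-brain tubulin; test compound mixtures held on ice 15 min, then GTP added from a 2.5 mM stock. Samples equilibrated at 0 °C for 8 min in the spectrophotometer, then read at 350 nm every 30 s for 3800 s. Temperature program: 0 °C for 100 s, 38 °C for 120 s, 31 °C until 2600 s, then 0 °C to the end.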

tubulin [2] = details: read-out: Inhibition of tubulin polymerization IC50; cell-free assay; ref [61]; cited from earlier work
[3] = test system: SK-OV-3, NCI-H460 and DU-145 human cancer cell lines; experiment: SRB cytotoxicity assay, three human cancer cell lines stated together; format: cell-based
In short: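 Sulforhodamine B growth-inhibition assay (NCI standard method). Cells were grown in RPMI1640 with 5% fetal bovine serum and 1% gentamicin, then plated and incubated 24 h. Serial dilutions of test compound were added, with 48 h exposure. Cells were fixed with trichloroacetic acid, stained with SRB, and read by optical density. GI50 (concentration halving net protein increase) was calculated from OD data.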

| IC50 (tubulin [1]) [µM] | SMILES | also measured |
| --- | --- | --- |
| > 40 | COc1cc(C2=CCCCc3c2cc(OC)c(OC)c3O)cc(OC)c1OC [Compound 43, 1-Hydroxy-2,3-dimethoxy-5-(3′,4′,5′-trimethoxyphenyl)-benzocyclohept-5-ene] |  |
| > 40 | COc1ccc(C2=CCCCc3c2ccc(OC)c3OC)cc1OC [Compound 35, 1,2-Dimethoxy-5-(3,4-dimethoxyphenyl)-benzocyclohept-5-ene] |  |
|  | COc1ccc(/C=C\c2cc(OC)c(OC)c(OC)c2)cc1OP(=O)(O)O [CA4P, combretastatin A-4P] | IC50 (tubulin [2]): > 40 µM |
|  | COc1ccc2c(c1NC(=O)[C@@H](N)CO)CCCC=C2c1cc(OC)c(OC)c(OC)c1.Cl [Compound 48, 1-(L-ser)amido-5-(3′,4′,5′-trimethoxyphenyl)-2-methoxy-benzocyclohept-5-ene hydrochloride] | Cytotoxicity (in words) ([3]; three human cancer cell lines): inactive in terms of cytotoxicity |
|  | COc1ccc2c(c1O)CCCC=C2c1cc(OC)c(OC)c(OC)c1 [Compound 39, 1-Hydroxy-2-methoxy-5-(3′,4′,5′-trimethoxyphenyl)-benzocyclohept-5-ene] | GI50 ([3]; Homo sapiens, read-out: GI50 (cytotoxicity)): < 0.0001 µM |
| > 40 | COc1cc(C2=CCCCc3ccccc32)cc(OC)c1OC [Compound 41, 5-(3,4,5-trimethoxyphenyl)-benzocyclohept-5-ene] |  |

| SMILES | IC50 (tubulin [1]) [µM] | also measured |
| --- | --- | --- |
| COc1cc(C2=CCCCc3c2ccc(OC)c3OP(=O)(O)O)cc(OC)c1OC [Compound 44, Disodium 2-Methoxy-5-(3′,4′,5′-trimethoxyphenyl)-benzocyclohept-5-ene-1-phosphate] | > 40 |  |
| COc1cc2c(c(OC)c1O)CCCC=C2c1cc(OC)c(OC)c(OC)c1 [Compound 38, 1,3-Dimethoxy-2-hydroxy-5-(3′,4′,5′-trimethoxyphenyl)-benzocyclohept-5-ene] | > 40 |  |
